Publication PMC6993113 (Journal of medicinal chemistry, 2017)
Values joined by “and” are separate entries in the source; they are usually repeats but may differ in a detail not shown here. Equal entries are not always repeated.

Key:
Pharmacokinetics in rats = format: in vivo, Sprague Dawley rats; conditions: for CL: Rat, PO (25 mg/kg)
Outline: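 Sprague Dawley rats got test compound iv at 5 mg/kg or orally at 25 mg/kg in a vehicle of 20% (v/v) PCP and 70% (v/v) PBS. Blood (100 μL) was drawn by catheter at 0, 5, 15 and 30 min and 1, 2, 4, 6, 8 and 24 hr, then spun at 15 000 rpm for 10 min. Plasma was stored at −80 °C and assayed by validated LC–MS/MS. Parameters were derived noncompartmentally.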

[1] = Solubility in the dosing vehicle; format: physicochemical; conditions: 5% DMSO+10% Cremophor+85% saline
Aqueous solubility = format: physicochemical
[2] = target: recombinant human BRD4 BD1 (Homo sapiens, UniProt O60885); test: Competitive fluorescence-polarization binding assay, BRD4 BD1; conditions: for Ki: BRD4 BD1 Ki, FP competitive binding, Tables 1, 2, 7 and text
[3] = target: recombinant human BRD4 BD2 (Homo sapiens, UniProt O60885); test: Competitive fluorescence-polarization binding assay, BRD4 BD2; conditions: for Ki: BRD4 BD2 Ki, FP competitive binding
[4] = system: MV4;11 acute leukemia cell line; test: Cell growth inhibition; format: cell-based; conditions: Homo sapiens, MV4-11, 96 h, read-out: IC50 MV4;11 cell growth inhibition
[5] = system: MOLM-13 acute leukemia cell line; test: Cell growth inhibition; format: cell-based; conditions: Homo sapiens, MOLM-13, 96 h, read-out: IC50 MOLM-13 cell growth inhibition
all other 371 kinases = test: DiscoverX KINOMEscan kinase screening, remaining panel; format: binding, human; conditions: read-out: IC50 against all other 371 kinases
MV4;11 xenograft tumors = conditions: mouse, in vivo
c-Myc = test: Western blot of c-Myc in MV4; format: cell-based, human; conditions: MV4;11 cells, 1 h, different concentrations
p21 = test: Western blot of p21 in MV4; format: cell-based, human; conditions: MV4;11 cells, 24 h
PARP = test: Western blot of PARP cleavage in MV4; format: cell-based, human; conditions: MV4;11 cells, 24 h
[6] = system: MDA-MB-231 xenograft tumors
[7] = Table 4 second column as headed

SMILES | IC50 [2] [nM] | Ki [2] [nM] | IC50 [3] [nM] | Ki ([3]; Tables 1, 2, 7 and text) [nM] | IC50 [4] [nM] | IC50 [5] [nM] | also measured
COc1cc2c(cc1-c1c(C)noc1C)[nH]c1ncnc(-c3c(C)[nH]c4ccccc34)c12 [Compound 21, 4-(6-Methoxy-4-(2-methyl-1H-indol-3-yl)-9H-pyrimido[4,5-b]indol-7-yl)-3,5-dimethylisoxazole] |  |  |  |  |  |  | CL (Pharmacokinetics in rats): 31.7 mL/min/kg; Cmax (Pharmacokinetics in rats; Sprague Dawley, rat, plasma, po, 25 mg/kg): 1470 ng/mL and ~3 µM; solubility in the dosing vehicle [1]: difficult to dissolve; aqueous solubility (Aqueous solubility): poor
COc1cc2c(cc1-c1c(C)noc1C)[nH]c1nc(C)nc(-c3c(C)ccc4ncccc34)c12 [Compound 33, 4-(6-Methoxy-2-methyl-4-(6-methylquinolin-5-yl)-9H-pyrimido[4,5-b]indol-7-yl)-3,5-dimethyl-isoxazole] | 93.8 ± 15.8 | 38.4 ± 10.5 | 36.3 ± 6.9 | 10.5 ± 1.9 | 99 ± 43 | 220 ± 101 | 
COc1cc2c(cc1-c1c(C)noc1C)[nH]c1nc(C)nc(-c3ccnc4ccccc34)c12 [Compound 31, 4-(6-Methoxy-2-methyl-4-(quinolin-4-yl)-9H-pyrimido[4,5-b]indol-7-yl)-3,5-dimethylisoxazole] |  |  |  |  |  |  | CL (Pharmacokinetics in rats): 14.7 mL/min/kg; IC50 (all other 371 kinases): > 50000 nM; weight loss or other signs of toxicity (MV4;11 xenograft tumors): did not cause weight loss or other signs of toxicity; effect on c-Myc protein level (c-Myc): rapid down-regulation of c-Myc at as early as the 1 h time-point and in a dose-dependent manner; effect on p21 protein level (p21): effective in inducing upregulation of the cell cycle regulator p21; cleavage of PARP (marker of apoptosis) (PARP): cleavage of PARP; solubility in the dosing vehicle [1]: readily soluble; tumor growth inhibition ([6]; MDA-MB-231 xenograft in mice, 40 mg/kg dosing daily, during the treatment period): essentially complete tumor growth inhibition; weight loss or other signs of toxicity ([6]; mouse, in vivo): did not experience weight loss or other signs of toxicity
COc1cc2c(cc1-c1c(C)noc1C)[nH]c1ncnc(-c3c[nH]c4cc(F)ccc34)c12 [Compound 20, 4-(4-(6-Fluoro-1H-indol-3-yl)-6-methoxy-9H-pyrimido[4,5-b]indol-7-yl)-3,5-dimethylisoxazole] | 2.2 ± 1 | 2.6 | 12.2 ± 4.2 | 1 | 76 ± 31 | 374 ± 52 | Ki [3, 7]: 2.6 ± 0.8 nM
COc1cc2c(cc1-c1c(C)noc1C)[nH]c1ncnc(-n3nnc4ccccc43)c12 [Compound 28, 4-(4-(1H-Benzo[d][1,2,3]triazol-1-yl)-6-methoxy-9H-pyrimido[4,5-b]indol-7-yl)-3,5-dimethylisoxazole] |  |  |  |  |  |  | binding to BRD4 BD1 at 1 μM ([2]; FP binding, 1 μM): fails to show any appreciable binding; binding to BRD4 BD2 at 1 μM ([3]; FP binding, 1 μM): fails to show any appreciable binding
COc1cc2c(cc1-c1c(C)noc1C)[nH]c1ccnc(-c3c(C4CC4)n[nH]c3C)c12 [Compound 6, RX-37, reference compound] |  |  |  |  | 20 ± 9 |  | 
COc1cc2c(cc1-c1c(C)noc1C)[nH]c1ncnc(-c3c(C)[nH]c4cc(F)ccc34)c12 [Compound 22, 4-(4-(6-Fluoro-2-methyl-1H-indol-3-yl)-6-methoxy-9H-pyrimido[4,5-b]indol-7-yl)-3,5-dimethyl isoxazole] | 2.3 ± 1.1 | < 1 | 5.6 ± 1.9 | < 1 | 5.1 ± 2.8 | 51 ± 6 | Ki [3, 7]: 0.9 ± 0.3 nM
COc1cc2c(cc1-c1c(C)noc1C)ncc1[nH]c(=O)n([C@H](C)c3ccccn3)c12 [Compound 5, I-BET151, reference compound] |  |  |  |  | 162 ± 112 |  | weight loss or other signs of toxicity (MV4;11 xenograft tumors): did not cause weight loss or other signs of toxicity
